Measurements from ChEMBL document CHEMBL2016491, “Synthesis and structure-activity relationships of (aryloxy)quinazoline ureas as novel, potent, and selective vascular endothelial growth factor receptor-2 inhibitors” (J Med Chem, 2012).

How the values were obtained:
[1] = target: Epidermal growth factor receptor (Homo sapiens, UniProt P00533); assay: Inhibition of human EGFR expressed in human A431 cells using poly(Glu4/Tyr) and [gamma32P]ATP as substrate after 1 hr by scintillation counting; set-up: species or system A-431
Sequence of Epidermal growth factor receptor (P00533 whole entry): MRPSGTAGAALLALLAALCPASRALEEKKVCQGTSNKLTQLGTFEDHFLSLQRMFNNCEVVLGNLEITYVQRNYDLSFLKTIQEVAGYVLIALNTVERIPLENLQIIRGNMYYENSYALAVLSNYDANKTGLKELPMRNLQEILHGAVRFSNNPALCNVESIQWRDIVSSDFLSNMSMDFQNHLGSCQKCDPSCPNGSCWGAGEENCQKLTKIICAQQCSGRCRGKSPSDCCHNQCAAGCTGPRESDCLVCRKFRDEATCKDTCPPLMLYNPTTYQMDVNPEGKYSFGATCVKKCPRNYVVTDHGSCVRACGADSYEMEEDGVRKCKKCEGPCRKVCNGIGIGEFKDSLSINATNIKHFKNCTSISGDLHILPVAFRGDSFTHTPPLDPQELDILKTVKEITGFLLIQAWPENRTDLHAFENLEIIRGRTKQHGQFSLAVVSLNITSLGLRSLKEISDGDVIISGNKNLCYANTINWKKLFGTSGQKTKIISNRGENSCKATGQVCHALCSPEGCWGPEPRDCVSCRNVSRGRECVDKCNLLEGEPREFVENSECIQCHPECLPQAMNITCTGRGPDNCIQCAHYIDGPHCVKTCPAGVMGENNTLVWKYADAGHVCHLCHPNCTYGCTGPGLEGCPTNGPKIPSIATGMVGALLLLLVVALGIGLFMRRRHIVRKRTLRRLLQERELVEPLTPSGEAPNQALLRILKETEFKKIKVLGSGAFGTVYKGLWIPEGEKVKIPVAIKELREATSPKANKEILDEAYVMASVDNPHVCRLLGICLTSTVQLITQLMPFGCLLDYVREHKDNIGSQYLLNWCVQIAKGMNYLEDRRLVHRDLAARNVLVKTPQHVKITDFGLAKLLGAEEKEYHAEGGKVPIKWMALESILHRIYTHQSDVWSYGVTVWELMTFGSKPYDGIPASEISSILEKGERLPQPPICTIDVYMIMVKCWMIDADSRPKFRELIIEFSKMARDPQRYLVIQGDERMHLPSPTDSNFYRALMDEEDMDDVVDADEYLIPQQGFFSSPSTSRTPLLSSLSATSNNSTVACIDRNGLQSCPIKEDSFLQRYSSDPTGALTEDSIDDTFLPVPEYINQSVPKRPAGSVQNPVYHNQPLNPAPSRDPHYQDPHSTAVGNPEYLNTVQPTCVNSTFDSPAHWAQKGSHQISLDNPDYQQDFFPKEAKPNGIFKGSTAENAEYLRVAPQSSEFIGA

HT-29 [2] = assay: Antiproliferative activity against human HT-29 cells at 10 uM after 72 hrs by MTS assay; type: functional; conditions: HT-29, 72 h
In short: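 Single-concentration test at 10 μM, with compound in <0.1% DMSO. Cells were plated at 3000/well in triplicate, given a 24 h pre-incubation, then treated for 72 h at 37 °C, 5% CO2. Growth inhibition (%) was read by MTS. HT29 was grown in DMEM + Glutamax-I with 10% FBS. Mean of at least three independent experiments.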

MCF7 [3] = assay: Antiproliferative activity against human MCF7 cells at 10 uM after 72 hrs by MTS assay; type: functional; conditions: MCF7, 72 h
[4] = target: Vascular endothelial growth factor receptor 2 (Homo sapiens, UniProt P35968); assay: Inhibition of recombinant human VEGFR-2 using poly(Glu4/Tyr) and [gamma32P]ATP as substrate after 1 hr by scintillation counting
Sequence of Vascular endothelial growth factor receptor 2 (P35968 whole entry): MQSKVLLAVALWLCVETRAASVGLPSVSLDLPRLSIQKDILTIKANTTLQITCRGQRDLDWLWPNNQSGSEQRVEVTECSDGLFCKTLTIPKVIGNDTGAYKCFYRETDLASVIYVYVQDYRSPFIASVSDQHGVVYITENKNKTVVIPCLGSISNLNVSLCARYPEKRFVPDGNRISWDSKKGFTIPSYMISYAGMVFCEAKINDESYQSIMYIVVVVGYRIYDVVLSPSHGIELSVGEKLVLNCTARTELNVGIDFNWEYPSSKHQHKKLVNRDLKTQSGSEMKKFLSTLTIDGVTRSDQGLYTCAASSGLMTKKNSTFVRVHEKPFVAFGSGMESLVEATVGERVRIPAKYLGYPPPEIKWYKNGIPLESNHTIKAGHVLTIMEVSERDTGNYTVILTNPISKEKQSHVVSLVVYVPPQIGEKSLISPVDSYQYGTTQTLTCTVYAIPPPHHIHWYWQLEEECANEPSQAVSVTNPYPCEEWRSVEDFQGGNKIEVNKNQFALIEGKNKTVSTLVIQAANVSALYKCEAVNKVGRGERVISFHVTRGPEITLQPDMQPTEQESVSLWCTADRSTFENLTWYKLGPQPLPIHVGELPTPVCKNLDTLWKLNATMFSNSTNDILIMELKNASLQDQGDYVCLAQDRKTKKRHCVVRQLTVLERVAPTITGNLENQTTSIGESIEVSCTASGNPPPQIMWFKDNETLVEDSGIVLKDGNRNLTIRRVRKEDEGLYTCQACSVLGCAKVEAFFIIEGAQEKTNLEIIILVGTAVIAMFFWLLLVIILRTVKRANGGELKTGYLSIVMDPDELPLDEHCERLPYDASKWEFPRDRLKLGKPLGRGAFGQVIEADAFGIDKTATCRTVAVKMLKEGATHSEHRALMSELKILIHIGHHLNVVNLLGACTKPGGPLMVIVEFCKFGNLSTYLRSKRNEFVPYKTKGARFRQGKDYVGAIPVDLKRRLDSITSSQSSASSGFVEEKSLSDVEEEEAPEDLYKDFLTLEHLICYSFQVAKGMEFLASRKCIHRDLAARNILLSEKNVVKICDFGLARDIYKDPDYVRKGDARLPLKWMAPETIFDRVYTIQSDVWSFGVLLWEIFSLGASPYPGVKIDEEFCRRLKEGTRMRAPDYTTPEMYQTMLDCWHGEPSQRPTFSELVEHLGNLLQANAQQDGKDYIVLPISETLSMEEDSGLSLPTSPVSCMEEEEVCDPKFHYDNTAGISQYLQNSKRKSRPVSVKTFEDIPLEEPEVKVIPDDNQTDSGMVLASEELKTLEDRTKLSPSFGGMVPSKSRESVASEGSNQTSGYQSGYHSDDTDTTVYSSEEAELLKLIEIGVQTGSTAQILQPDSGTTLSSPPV

PC-3 = assay: Antiproliferative activity against human PC3 cells at 10 uM after 72 hrs by MTS assay; type: functional; conditions: PC-3, 72 h
[5] = Solubility of the compound; type: physicochemical
HT-29 [6] = assay: Antiproliferative activity against human HT-29 cells after 72 hrs by MTS assay; conditions: HT-29, 72 h
MCF7 [7] = assay: Antiproliferative activity against human MCF7 cells after 72 hrs by MTS assay; conditions: MCF7, 72 h

Row | IC50 [1] [µM] | IC50 [4] [µM] | solubility [5] | IC50 (HT-29 [6]) [µM] | IC50 (MCF7 [7]) [µM] | Compound | inhibition at 10 µM (HT-29 [2]) [%] | inhibition at 10 µM (MCF7 [3]) [%] | inhibition at 10 µM (PC-3) [%]
1 | 9.1 | 7.45 | – | – | – | CCN(CC)CCOc1cc2c(Nc3ccc(Br)cc3F)ncnc2cc1OC | 35 | 0 | 0
2 | > 10 | 1 | – | 7.5 | – | CCN(CC)CCOc1cc2ncnc(Nc3ccc(Br)cc3F)c2cc1OC | – | 10 | 16
3 | > 10 | 5.2 | – | – | – | CCN(CC)CCOc1cc2ncnc(Nc3ccc(NC(=O)OC)c(Cl)c3)c2cc1OC | 38 | 0 | 0
4 | 9.15 | – | – | 2.5 | 7.1 | CCCCOc1cc2c(Nc3ccc(NC(=O)OCC)c(Cl)c3)ncnc2cc1OCCN(CC)CC | – | – | 40
5 | – | – | – | 5.8 | – | CCCCOc1cc2c(Nc3ccc(NC(=O)OCC)c(C)c3)ncnc2cc1OCCN(CC)CC | – | 0 | 0
6 | > 10 | 9.4 | – | 6.15 | – | CCCCOc1cc2c(Nc3ccc(NC(=O)OC)c(C)c3)ncnc2cc1OCCN(CC)CC | – | 0 | 0
7 | – | 3.35 | – | 5.45 | – | CCOC(=O)Nc1ccc(Nc2ncnc3cc(OCCN(CC)CC)c(OC)cc23)cc1Cl | – | 0 | 0
8 | > 10 | 5.3 | – | 3.6 | 7.7 | CCCCOc1cc2c(Nc3ccc(Br)cc3F)ncnc2cc1OCCN(CC)CC | – | – | 31
9 | > 10 | 7.4 | – | 2.55 | – | CCCCOc1cc2c(Nc3ccc(NC(=O)OC)c(Cl)c3)ncnc2cc1OCCN(CC)CC | – | 33 | 11
10 | – | 4 | – | – | – | CCCC(=O)Nc1ccc(Nc2ncnc3cc(OC)c(OC)cc23)cc1C | 0 | 5 | 0
11 | 9.45 | 6.45 | – | 2.55 | 9.6 | CCN(CC)CCOc1cc2ncnc(Nc3ccc(C)c(Br)c3)c2cc1OC | – | – | 36
12 | > 10 | 6.95 | – | – | – | CCN(CC)CCOc1cc2ncnc(Nc3ccc(NC(=O)OC)c(C)c3)c2cc1OC | 1 | 0 | 0
13 | > 10 | – | – | – | – | CCC(=O)Nc1ccc(Nc2ncnc3cc(OC)c(OC)cc23)cc1 | – | – | –
14 | 9.9 | 6.9 | – | 5.9 | – | CCN(CC)CCOc1cc2ncnc(Nc3ccc(F)c(Cl)c3)c2cc1OC | – | 26 | 36
15 | > 10 | 6.6 | – | – | – | CCNC(=O)Nc1ccc(Nc2ncnc3cc(OCCN(CC)CC)c(OC)cc23)cc1 | 0 | 0 | 0
16 | 3.6 | 0.8 | – | – | – | COc1cc2ncnc(Nc3ccc(Br)cc3)c2cc1OC | 2 | 42 | 37

Further lines, the compound ahead of its results:

Row | Compound | IC50 [1] [µM] | IC50 [4] [µM] | solubility [5] | IC50 (HT-29 [6]) [µM] | IC50 (MCF7 [7]) [µM] | inhibition at 10 µM (HT-29 [2]) [%] | inhibition at 10 µM (MCF7 [3]) [%] | inhibition at 10 µM (PC-3) [%]
17 | CCCCOC(=O)Nc1ccc(Nc2ncnc3cc(OC)c(OC)cc23)cc1C | – | – | – | – | – | 13 | 33 | 4
18 | COc1cccc(NC(=O)Nc2ccc(Oc3ncnc4cc(OC)c(OC)cc34)cc2)c1 | > 10 | – | Insoluble | – | – | – | – | –
19 | COC(=O)Nc1ccc(Nc2ncnc3cc(OC)c(OC)cc23)cc1 | – | – | – | – | – | 10 | 27 | 2
20 | COc1cc2ncnc(Oc3ccc(NC(=O)Nc4ccc(F)c(Cl)c4)c(C)c3)c2cc1OC | > 10 | – | Insoluble | – | – | – | – | –
21 | COc1cc2ncnc(Nc3ccc(Br)cc3F)c2cc1OC | – | – | – | – | – | 0 | 31 | 1
22 | COc1cc2ncnc(Oc3ccc(NC(=O)Nc4ccc(Br)cc4)c(C)c3)c2cc1OC | > 10 | 0.04 | Insoluble | – | – | 2 | 3 | 7
23 | CCOC(=O)Nc1ccc(Nc2ncnc3cc(OC)c(OCCN(CC)CC)cc23)cc1C | – | – | – | – | – | 36 | 0 | 0
24 | CCCCNC(=O)Nc1ccc(Nc2ncnc3cc(OC)c(OC)cc23)cc1 | > 10 | 5.8 | – | – | – | 16 | 26 | 14
25 | COC(=O)Nc1ccc(Nc2ncnc3cc(OC)c(OC)cc23)cc1Cl | – | – | – | – | – | 22 | 0 | 19
26 | COc1cc2ncnc(Oc3ccc(NC(=O)Nc4ccc(F)cc4F)cc3)c2cc1OC | – | – | Insoluble | – | – | – | – | –
27 | COc1ccc(NC(=O)Nc2ccc(Oc3ncnc4cc(OC)c(OC)cc34)cc2)cc1 | – | – | Insoluble | – | – | 9 | 0 | 12
28 | CCNC(=O)Nc1ccc(Nc2ncnc3cc(OC)c(OC)cc23)cc1 | > 10 | 4.65 | – | – | – | 0 | 6 | 0
29 | COC(=O)Nc1ccc(Oc2ncnc3cc(OC)c(OC)cc23)cc1 | – | – | Insoluble | – | – | – | – | –
30 | CCOC(=O)Nc1ccc(Nc2ncnc3cc(OCCN(CC)CC)c(OC)cc23)cc1C | – | – | – | – | – | 11 | 0 | 0
31 | COc1cc2ncnc(Nc3ccc(NC(=O)OC(C)C)c(C)c3)c2cc1OC | 5.8 | – | – | – | – | – | – | –
32 | COc1cc2ncnc(Nc3ccccc3)c2cc1OC | 4.3 | 7 | – | – | – | 0 | 7 | 9
33 | COc1cc2ncnc(Oc3ccc(NC(=O)Nc4ccc5ccccc5c4)cc3)c2cc1OC | – | – | Insoluble | – | – | – | – | –

Row | Compound | IC50 [1] [µM] | IC50 [4] [µM] | solubility [5] | IC50 (HT-29 [6]) [µM] | IC50 (MCF7 [7]) [µM] | inhibition at 10 µM (HT-29 [2]) [%] | inhibition at 10 µM (MCF7 [3]) [%] | inhibition at 10 µM (PC-3) [%]
34 | COc1cc2ncnc(Oc3ccc(NC(=O)Nc4cccc(Br)c4)cc3)c2cc1OC | > 10 | 0.006 | Insoluble | 9.1 | 9.8 | – | – | 35
35 | CCCOC(=O)Nc1ccc(Nc2ncnc3cc(OC)c(OC)cc23)cc1C | – | – | – | – | – | 18 | 0 | 6
36 | COc1cc2ncnc(Oc3ccc(NC(=O)Nc4ccc(F)c(Cl)c4)cc3)c2cc1OC | – | – | Insoluble | – | – | – | – | –
37 | COc1cc2ncnc(Oc3ccc(NC(=O)Nc4ccc(Br)cc4)cc3)c2cc1OC | – | – | Insoluble | – | – | – | – | –
38 | COc1cc2ncnc(Oc3cccc(NC(=O)Nc4ccccc4)c3)c2cc1OC | – | – | Insoluble | – | – | – | – | –
39 | COc1cc2ncnc(Oc3ccc(NC(=O)Nc4ccccc4)cc3)c2cc1OC | – | – | Insoluble | – | – | 10 | 12 | 23
40 | COc1cccc(NC(=O)Nc2ccc(Nc3ncnc4cc(OC)c(OC)cc34)cc2)c1 | > 10 | – | – | – | – | – | – | –
41 | CCCCNC(=O)Nc1ccc(Oc2ncnc3cc(OC)c(OC)cc23)cc1 | – | – | Insoluble | – | – | – | – | –
42 | COc1cc2ncnc(Oc3ccc(NC(=O)NC4CCCCC4)cc3)c2cc1OC | – | – | Insoluble | – | – | – | – | –
43 | COc1cc2ncnc(Oc3ccc(NC(=O)Nc4ccc5ccccc5c4)c(C)c3)c2cc1OC | > 10 | – | Insoluble | – | – | – | – | –
44 | CCOC(=O)Nc1ccc(Nc2ncnc3cc(OC)c(OC)cc23)cc1 | – | – | – | – | – | 16 | 6 | 12
45 | COc1cc2ncnc(Oc3ccc(NC(=O)Nc4cccc(Br)c4)c(C)c3)c2cc1OC | > 10 | 0.004 | Insoluble | – | – | 36 | 30 | 25
46 | COc1cc2ncnc(Oc3cccc(NC(C)=O)c3)c2cc1OC | – | – | Insoluble | – | – | – | – | –
47 | CCOC(=O)Nc1ccc(Oc2ncnc3cc(OC)c(OC)cc23)cc1 | – | – | Insoluble | – | – | – | – | –
48 | COc1ccc(NC(=O)Nc2cccc(Oc3ncnc4cc(OC)c(OC)cc34)c2)cc1 | – | – | Insoluble | – | – | – | – | –
49 | COc1cc2ncnc(Oc3ccc(F)c(Cl)c3)c2cc1OC | – | 9.8 | Insoluble | – | – | 0 | 0 | 5
